For assay [1], the target named is Cyclin-dependent kinase 2 (Homo sapiens) (UniProt P24941). Nature of the assay: Inhibition of human recombinant CDK2 at 15 nM related to control ULK1.
Assay [2] has as its target T1, Serine/threonine-protein kinase NLK (Homo sapiens) (UniProt Q9UBE8).
T1 sequence (whole entry): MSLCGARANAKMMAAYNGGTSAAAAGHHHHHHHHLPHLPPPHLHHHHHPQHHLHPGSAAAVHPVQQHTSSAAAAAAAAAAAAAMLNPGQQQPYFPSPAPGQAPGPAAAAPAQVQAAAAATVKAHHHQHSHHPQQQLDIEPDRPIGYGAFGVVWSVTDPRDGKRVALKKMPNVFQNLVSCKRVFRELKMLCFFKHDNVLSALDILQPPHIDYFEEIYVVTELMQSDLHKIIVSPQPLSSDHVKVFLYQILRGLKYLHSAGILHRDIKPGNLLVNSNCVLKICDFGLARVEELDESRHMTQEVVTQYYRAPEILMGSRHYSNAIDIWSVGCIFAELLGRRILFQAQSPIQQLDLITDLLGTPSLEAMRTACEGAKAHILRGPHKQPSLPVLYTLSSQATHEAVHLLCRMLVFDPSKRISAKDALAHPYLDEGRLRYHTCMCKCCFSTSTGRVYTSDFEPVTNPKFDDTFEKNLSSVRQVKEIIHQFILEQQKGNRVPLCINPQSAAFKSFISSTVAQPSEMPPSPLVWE
In words: Inhibition of human recombinant NLK at 15 nM related to control ULK1.

Assay [3] has as its target T2, SNF-related serine/threonine-protein kinase (Homo sapiens) (UniProt Q9NRH2).
T2 sequence (whole entry): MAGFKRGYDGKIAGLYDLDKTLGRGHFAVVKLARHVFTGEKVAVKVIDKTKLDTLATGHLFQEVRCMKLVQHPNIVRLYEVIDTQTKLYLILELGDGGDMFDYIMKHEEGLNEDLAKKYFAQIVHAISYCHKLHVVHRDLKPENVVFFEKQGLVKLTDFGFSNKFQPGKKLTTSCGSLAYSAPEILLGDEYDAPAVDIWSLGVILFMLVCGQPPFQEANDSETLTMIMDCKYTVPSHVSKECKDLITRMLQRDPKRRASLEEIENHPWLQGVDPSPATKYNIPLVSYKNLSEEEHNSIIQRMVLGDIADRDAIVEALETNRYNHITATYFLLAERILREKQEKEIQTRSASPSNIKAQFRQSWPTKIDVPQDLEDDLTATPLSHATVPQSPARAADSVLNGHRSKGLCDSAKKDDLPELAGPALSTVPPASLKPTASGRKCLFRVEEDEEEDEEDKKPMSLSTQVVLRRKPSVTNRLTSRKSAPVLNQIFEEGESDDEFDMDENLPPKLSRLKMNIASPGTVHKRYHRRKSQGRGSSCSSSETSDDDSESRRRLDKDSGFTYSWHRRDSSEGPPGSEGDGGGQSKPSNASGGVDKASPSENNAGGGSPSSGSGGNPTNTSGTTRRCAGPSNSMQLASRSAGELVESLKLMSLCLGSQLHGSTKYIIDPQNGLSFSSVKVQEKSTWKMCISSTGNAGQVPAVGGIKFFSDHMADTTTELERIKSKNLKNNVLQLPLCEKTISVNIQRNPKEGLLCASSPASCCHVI
Nature of the assay: Inhibition of human recombinant SNRK at 15 nM related to control ULK1.

The target in assay [4] is Glycogen synthase kinase-3 alpha (Homo sapiens) (UniProt P49840). In words: Inhibition of human recombinant GSK3A at 40 nM in presence of ATP by radiometric assay relative to control.
Assay [5] deals with Activated CDC42 kinase 1 (Homo sapiens) (UniProt Q07912). In words: Inhibition of human recombinant ACK at 40 nM related to control ULK1. A digest of the protocol:
(§1)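 Radiometric activity assays in a panel of 327 human recombinant kinases, each run in duplicate at one inhibitor concentration. Activity remaining is expressed as percent of vehicle control, and percent inhibition is calculated as 100% minus percent activity remaining.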

Assay [6] deals with 5'-AMP-activated protein kinase catalytic subunit alpha-2 (Homo sapiens) (UniProt P54646). In words: Inhibition of human recombinant AMPKa2 at 40 nM related to control ULK1. A digest of the protocol: as §1
Assay [7] has as its target Tyrosine-protein kinase Fyn (Homo sapiens) (UniProt P06241). In words: Inhibition of human recombinant FYN at 40 nM related to control ULK1.
Assay [8] addresses T3, Tribbles homolog 2 (Homo sapiens) (UniProt Q92519).
T3 sequence (whole entry): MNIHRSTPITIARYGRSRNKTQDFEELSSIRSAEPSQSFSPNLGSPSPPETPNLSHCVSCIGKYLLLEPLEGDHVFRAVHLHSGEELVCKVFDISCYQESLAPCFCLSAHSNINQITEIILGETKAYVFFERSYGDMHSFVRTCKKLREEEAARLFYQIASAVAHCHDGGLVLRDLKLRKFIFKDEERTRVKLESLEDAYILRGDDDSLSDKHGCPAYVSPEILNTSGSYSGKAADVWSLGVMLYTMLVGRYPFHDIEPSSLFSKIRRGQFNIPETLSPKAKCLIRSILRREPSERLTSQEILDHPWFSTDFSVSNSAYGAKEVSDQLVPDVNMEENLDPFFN
Nature of the assay: Inhibition of human recombinant Trb2 at 40 nM related to control ULK1.

The target of assay [9] is Tyrosine-protein kinase Fer (Homo sapiens) (UniProt P16591). In words: Inhibition of human recombinant FER at 500 nM in presence of ATP by radiometric assay relative to control.
For assay [10], the target named is T4, NUAK family SNF1-like kinase 1 (Homo sapiens) (UniProt O60285).
T4 sequence (whole entry): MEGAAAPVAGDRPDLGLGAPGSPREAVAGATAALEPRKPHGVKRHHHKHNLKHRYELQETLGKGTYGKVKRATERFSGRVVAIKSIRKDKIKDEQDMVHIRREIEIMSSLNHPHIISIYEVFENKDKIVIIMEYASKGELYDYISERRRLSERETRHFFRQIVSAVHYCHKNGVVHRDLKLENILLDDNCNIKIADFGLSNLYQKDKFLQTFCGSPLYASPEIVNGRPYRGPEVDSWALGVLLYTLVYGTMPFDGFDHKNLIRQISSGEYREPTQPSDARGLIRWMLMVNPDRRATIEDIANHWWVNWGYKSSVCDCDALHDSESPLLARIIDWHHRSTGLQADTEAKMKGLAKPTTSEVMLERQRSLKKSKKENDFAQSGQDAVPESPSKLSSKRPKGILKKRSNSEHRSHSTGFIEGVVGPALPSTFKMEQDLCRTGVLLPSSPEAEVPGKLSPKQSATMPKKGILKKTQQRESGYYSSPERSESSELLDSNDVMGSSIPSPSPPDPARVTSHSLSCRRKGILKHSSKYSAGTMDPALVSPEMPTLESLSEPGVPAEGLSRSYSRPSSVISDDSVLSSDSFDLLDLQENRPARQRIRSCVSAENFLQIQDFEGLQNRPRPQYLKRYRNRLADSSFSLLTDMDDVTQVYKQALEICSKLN
Nature of the assay: Inhibition of human recombinant NuaK1 at 500 nM in presence of ATP by radiometric assay relative to control.

The target of assay [11] is Angiopoietin-1 receptor (Homo sapiens) (UniProt Q02763). Nature of the assay: Inhibition of human recombinant Tie2 at 500 nM related to control ULK1.
Sequence of Angiopoietin-1 receptor (Homo sapiens) (Q02763 whole entry): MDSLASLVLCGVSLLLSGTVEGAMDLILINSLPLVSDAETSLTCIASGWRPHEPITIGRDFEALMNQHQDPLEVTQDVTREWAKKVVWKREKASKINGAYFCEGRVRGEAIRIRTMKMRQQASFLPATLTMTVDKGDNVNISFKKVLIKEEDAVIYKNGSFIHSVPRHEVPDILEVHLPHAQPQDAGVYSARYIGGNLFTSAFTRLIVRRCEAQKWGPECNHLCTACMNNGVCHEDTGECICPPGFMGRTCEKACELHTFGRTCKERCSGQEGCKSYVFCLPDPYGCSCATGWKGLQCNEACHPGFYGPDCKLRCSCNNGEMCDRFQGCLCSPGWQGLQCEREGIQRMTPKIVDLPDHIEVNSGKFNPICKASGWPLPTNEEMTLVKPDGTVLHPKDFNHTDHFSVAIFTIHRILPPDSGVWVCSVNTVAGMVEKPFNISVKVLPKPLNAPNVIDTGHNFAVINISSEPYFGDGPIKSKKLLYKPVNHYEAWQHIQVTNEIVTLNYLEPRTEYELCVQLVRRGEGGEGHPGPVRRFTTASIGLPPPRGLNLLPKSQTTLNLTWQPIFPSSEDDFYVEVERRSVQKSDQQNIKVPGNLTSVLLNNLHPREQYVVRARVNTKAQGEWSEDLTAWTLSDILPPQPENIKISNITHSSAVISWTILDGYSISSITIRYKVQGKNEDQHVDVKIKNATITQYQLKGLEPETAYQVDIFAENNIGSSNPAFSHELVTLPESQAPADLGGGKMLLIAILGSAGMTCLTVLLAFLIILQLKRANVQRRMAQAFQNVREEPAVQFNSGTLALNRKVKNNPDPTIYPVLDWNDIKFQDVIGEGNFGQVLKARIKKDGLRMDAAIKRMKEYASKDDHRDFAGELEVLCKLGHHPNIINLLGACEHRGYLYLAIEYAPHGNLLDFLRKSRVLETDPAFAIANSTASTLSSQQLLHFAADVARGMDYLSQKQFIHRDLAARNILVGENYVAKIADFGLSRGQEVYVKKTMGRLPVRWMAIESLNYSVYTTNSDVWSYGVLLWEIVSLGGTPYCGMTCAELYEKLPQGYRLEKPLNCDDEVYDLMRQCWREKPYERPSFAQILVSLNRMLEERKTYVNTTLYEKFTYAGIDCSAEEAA

Sequence of 5'-AMP-activated protein kinase catalytic subunit alpha-2 (Homo sapiens) (P54646 whole entry, looked up): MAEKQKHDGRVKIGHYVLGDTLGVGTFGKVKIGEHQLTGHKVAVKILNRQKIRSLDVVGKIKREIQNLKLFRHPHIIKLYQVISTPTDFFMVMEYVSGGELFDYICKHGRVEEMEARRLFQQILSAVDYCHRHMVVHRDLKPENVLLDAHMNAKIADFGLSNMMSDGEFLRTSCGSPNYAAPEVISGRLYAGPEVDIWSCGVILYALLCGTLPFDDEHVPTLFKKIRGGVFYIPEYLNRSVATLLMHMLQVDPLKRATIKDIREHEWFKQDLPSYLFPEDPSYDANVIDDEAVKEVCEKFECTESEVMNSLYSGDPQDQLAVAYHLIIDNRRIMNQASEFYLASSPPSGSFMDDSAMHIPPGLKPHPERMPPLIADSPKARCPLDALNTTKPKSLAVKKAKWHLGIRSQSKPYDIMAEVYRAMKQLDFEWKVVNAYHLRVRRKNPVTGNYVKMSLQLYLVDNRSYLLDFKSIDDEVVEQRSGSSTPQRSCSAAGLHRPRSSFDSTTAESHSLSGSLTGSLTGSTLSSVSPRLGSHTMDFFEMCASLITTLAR
Sequence of Tyrosine-protein kinase Fer (Homo sapiens) (P16591 whole entry, looked up): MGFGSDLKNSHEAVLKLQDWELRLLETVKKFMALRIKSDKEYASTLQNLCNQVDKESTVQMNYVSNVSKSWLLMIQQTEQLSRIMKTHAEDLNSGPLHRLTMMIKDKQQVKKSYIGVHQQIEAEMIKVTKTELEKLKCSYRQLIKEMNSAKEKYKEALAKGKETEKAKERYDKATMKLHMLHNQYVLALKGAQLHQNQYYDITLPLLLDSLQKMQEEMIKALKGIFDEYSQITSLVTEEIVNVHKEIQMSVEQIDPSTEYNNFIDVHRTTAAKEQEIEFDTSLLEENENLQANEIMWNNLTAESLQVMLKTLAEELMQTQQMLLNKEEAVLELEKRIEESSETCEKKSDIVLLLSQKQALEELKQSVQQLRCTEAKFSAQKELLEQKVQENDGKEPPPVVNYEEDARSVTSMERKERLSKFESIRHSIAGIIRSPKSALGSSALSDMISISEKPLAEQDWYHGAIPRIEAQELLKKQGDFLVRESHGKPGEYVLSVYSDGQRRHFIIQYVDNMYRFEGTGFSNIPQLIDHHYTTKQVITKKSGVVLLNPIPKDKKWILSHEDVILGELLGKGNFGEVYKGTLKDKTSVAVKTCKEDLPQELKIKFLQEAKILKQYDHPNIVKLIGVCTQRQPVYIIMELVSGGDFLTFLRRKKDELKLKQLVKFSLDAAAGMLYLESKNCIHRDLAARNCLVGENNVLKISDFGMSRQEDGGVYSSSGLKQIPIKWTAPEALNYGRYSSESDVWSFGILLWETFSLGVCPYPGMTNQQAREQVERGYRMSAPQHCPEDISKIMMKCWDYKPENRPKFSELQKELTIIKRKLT
Sequence of Glycogen synthase kinase-3 alpha (Homo sapiens) (P49840 2-483 limits assumed): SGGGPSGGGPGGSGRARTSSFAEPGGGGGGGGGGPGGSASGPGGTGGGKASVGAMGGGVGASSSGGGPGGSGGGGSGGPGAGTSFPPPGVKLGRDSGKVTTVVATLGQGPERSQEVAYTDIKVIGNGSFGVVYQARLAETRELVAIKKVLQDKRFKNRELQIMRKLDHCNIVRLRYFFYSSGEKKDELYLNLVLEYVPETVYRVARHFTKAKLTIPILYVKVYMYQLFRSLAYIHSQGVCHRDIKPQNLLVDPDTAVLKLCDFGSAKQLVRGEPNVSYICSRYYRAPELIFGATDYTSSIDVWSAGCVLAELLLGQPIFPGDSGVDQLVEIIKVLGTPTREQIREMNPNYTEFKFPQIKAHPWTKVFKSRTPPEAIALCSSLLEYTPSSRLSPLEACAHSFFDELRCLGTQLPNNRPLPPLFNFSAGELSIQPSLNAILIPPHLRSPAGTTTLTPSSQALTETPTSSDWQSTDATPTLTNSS
Sequence of Activated CDC42 kinase 1 (Homo sapiens) (Q07912 whole entry, looked up): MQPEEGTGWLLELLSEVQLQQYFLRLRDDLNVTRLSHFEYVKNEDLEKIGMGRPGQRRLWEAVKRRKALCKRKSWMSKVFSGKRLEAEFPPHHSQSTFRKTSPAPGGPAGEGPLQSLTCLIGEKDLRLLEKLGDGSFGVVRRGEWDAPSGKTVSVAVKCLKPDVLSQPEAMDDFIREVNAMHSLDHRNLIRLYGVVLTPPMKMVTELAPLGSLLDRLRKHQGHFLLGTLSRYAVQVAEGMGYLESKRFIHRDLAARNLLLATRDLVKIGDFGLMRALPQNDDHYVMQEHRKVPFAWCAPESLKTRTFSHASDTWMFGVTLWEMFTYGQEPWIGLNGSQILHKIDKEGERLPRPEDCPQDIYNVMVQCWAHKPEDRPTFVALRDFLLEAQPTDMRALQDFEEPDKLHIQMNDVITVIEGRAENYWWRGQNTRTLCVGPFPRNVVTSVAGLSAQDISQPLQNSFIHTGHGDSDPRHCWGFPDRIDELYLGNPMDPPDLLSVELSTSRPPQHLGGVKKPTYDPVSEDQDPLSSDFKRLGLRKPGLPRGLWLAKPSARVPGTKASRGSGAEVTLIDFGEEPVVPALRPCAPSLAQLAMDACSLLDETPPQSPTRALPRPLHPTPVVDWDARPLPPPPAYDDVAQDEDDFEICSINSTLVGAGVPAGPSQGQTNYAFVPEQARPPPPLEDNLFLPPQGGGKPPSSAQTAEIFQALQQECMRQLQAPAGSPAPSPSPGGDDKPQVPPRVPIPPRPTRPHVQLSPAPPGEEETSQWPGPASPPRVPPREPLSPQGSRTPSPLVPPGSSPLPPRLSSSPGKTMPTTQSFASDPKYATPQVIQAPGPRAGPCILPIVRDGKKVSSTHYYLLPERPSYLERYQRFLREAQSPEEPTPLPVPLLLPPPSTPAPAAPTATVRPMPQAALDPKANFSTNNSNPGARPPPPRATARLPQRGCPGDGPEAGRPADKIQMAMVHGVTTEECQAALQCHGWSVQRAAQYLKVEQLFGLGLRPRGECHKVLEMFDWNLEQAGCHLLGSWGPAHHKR
Sequence of Tyrosine-protein kinase Fyn (Homo sapiens) (P06241 2-537 limits assumed): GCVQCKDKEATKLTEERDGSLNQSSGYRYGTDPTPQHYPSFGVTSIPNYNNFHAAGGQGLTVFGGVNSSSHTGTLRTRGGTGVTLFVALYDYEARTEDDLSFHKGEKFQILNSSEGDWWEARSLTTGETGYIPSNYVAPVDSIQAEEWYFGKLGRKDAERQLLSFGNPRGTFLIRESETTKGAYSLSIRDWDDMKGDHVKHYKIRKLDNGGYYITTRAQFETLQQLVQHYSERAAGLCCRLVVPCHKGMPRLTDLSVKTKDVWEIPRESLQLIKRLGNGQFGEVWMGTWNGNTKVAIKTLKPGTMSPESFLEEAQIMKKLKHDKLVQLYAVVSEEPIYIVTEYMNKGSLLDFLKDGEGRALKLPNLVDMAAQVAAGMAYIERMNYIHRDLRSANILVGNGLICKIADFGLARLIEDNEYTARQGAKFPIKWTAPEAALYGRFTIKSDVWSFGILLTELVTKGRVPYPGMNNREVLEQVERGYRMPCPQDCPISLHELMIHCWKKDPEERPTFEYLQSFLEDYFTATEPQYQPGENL

Consider `CC(C)[C@H](NC(=O)c1cc(-c2cnn3cc(-c4ccc(OCCN5CCCCC5)cc4)cnc23)cs1)C(F)(F)F`, for which the values for the fold change (FC) in assay [1], in assay [2] and in assay [3] were 0.01, 0.1 and 0.09, respectively.
Regarding `O=C(N[C@@H](C1CC1)C(F)(F)F)c1cc(-c2cnn3cc(-c4ccc(F)cc4)cnc23)cs1`, in assay [4], the inhibition (as a rule, how much of the control response was suppressed) was 0%. For the same compound, the fold change (FC) in [5] is 0.23; in assay [6], 0.1; in [7] it was 0; in assay [8] it was 0.47.
For the compound `CNC(=O)c1ccccc1Oc1nc(Nc2cc(OC)c(OC)c(OC)c2)ncc1Br`, the results for the inhibition in assay [9] and in assay [10] were 0% and 71%, respectively. The fold change (FC) in assay [11] came to 0.31.
